Converted amounts (≈) assume the structure as drawn.
Key:
[1] = system: Mycobacterium tuberculosis; assay: Antimycobacterial activity against Mycobacterium tuberculosis H37Rv after 14 days; type: functional; conditions: 336 h
Method in brief: (§1)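 Mtb H37Rv grown in MB 7H9 (10% albumin dextrose saline, 0.2% glycerol, 0.05% tween-80) to OD600nm 0.2, diluted 1000× and added to 96-well plates with compounds (50 mM DMSO stocks). Tested range 0.05 to 50 μM. Incubated 37 °C for 14 days; MIC determined per standard protocol.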

THP-1 [2] = assay: Cytotoxicity against human THP1 cells assessed as redution in cell viability at 10 uM by WST-1 assay; type: cell-based; conditions: thp-1, 10 µM
Method in brief: (§2)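 THP-1 macrophages; viability read with the WST-1 cell proliferation kit following the manufacturer's protocol. Compounds came from 50 mM DMSO stocks, with 50 μM the highest final concentration tested.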

[3] = system: Mycobacterium tuberculosis; assay: Antimycobacterial activity against Mycobacterium tuberculosis H37Rv infected in human THP-1 cells assessed as reduction in microbial growth after 4 days by ten-fold serial dilution method; type: functional
Method in brief: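 PMA-differentiated THP-1 macrophages (2 × 10^5 per well) infected with Mtb H37Rv at MOI 1:10. At 4 h, extracellular bacteria removed with 200 μg ml–1 amikacin in RPMI for 2 h. At 24 h, cells were washed and given RPMI with drug at non-cytotoxic concentration for 4 days. Lysis in PBS–0.1% Triton X-100, then 10-fold serial dilutions plated on MB 7H11 for 3–4 weeks at 37 °C. Triplicate wells, mean + S.E.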

THP-1 [4] = assay: Cytotoxicity against human THP1 cells assessed as redution in cell viability at 50 uM by WST-1 assay; type: cell-based; conditions: thp-1, 50 µM; method in brief: as §2
[5] = system: Mycobacterium tuberculosis; assay: Antimycobacterial activity against Mycobacterium tuberculosis; type: functional; method in brief: as §1
[6] = Lipophilicity, logP of compound; type: physicochemical; conditions: octanol/water

Structure (SMILES) | MIC [1] | other results
CC(C)c1nc2cc(C(=O)O)ccc2n1CC1CCN(C(=O)c2ccc(F)cc2)CC1 | 50 µM (≈ 21.2 µg/mL) | 
COc1ccc(C(=O)N2CCC(Cn3c(C(C)C)nc4cc(C(=O)O)ccc43)CC2)cc1 | 50 µM (≈ 21.8 µg/mL) | 
CC(C)c1nc2cc(C(=O)O)ccc2n1-c1ccc(Br)cc1 | 50 µM (≈ 18 µg/mL) | 
O=C1Cn2c(nc3ccccc32)-c2ccc(NC(=O)c3ccc([N+](=O)[O-])cc3)cc2N1 | 0.195 µM (≈ 0.0806 µg/mL) | Activity (THP-1 [2]): Non-Toxic; fold change (FC) [3]: 8 - 10
O=C1Cn2c(nc3ccccc32)-c2ccc(NC(=O)c3ccc(Br)cc3)cc2N1 | > 50 µM | 
CCOC(=O)C(=O)Nc1ccc2c(c1)NC(=O)Cn1c-2nc2ccccc21 | 0.78 µM (≈ 0.284 µg/mL) | Activity (THP-1 [4]): Non-Toxic
Cc1ccc(C(=O)Nc2ccc3c(c2)NC(=O)Cn2c-3nc3ccccc32)cc1 | 0.39 µM (≈ 0.149 µg/mL) | Activity (THP-1 [2]): Non-Toxic
CC(C)c1nc2cc(C(=O)O)ccc2n1-c1ccc(C#N)cc1 | 50 µM (≈ 15.3 µg/mL) | 
O=C1Cn2c(nc3ccccc32)-c2ccc(NC(=O)c3ccc(F)cc3)cc2N1 | 0.195 µM (≈ 0.0753 µg/mL) | Activity (THP-1 [4]): Non-Toxic; fold change (FC) [3]: 8 - 10
COc1cc(-n2c(C(C)C)nc3cc(C(=O)O)ccc32)cc(OC)c1O | 0.78 µM (≈ 0.278 µg/mL) | Activity (THP-1 [4]): Non-Toxic; fold change (FC) [3]: 8 - 10
CCN(CC)c1ccc(/C=C/C(=N/Nc2nc(C)cs2)C2=Cc3ccccc3C2)cc1 |  | MIC90 [5]: 2.5 mg/L (≈ 5.83 µM); logP [6]: 6.03
COc1ccc(-n2c(C(C)C)nc3cc(C(=O)O)ccc32)cc1OC | 25 µM (≈ 8.51 µg/mL) | 
CC(C)c1nc2cc(C(=O)O)ccc2n1-c1cccc([N+](=O)[O-])c1 | 25 µM (≈ 8.13 µg/mL) | 
CC(C)c1nc2cc(C(=O)O)ccc2n1-c1ccncc1 | 25 µM (≈ 7.03 µg/mL) | 
O=C1Cn2c(nc3ccccc32)-c2ccc(NC(=O)c3ccccc3)cc2N1 | > 50 µM | 
CC(C)c1nc2cc(C(=O)O)ccc2n1-c1cccnc1 | 50 µM (≈ 14.1 µg/mL) | 
Cc1ccc(C(=O)N2CCC(Cn3c(C(C)C)nc4cc(C(=O)O)ccc43)CC2)cc1 | 25 µM (≈ 10.5 µg/mL) | 
COc1ccc(C(=O)Nc2ccc3c(c2)NC(=O)Cn2c-3nc3ccccc32)cc1 | 3.12 µM (≈ 1.25 µg/mL) | 
Nc1ccc2c(c1)NC(=O)Cn1c-2nc2ccccc21 | 0.0975 µM (≈ 0.0258 µg/mL) | Activity (THP-1 [4]): Non-Toxic; fold change (FC) [3]: 8 - 10
CC(C)c1nc2cc(C(=O)O)ccc2n1-c1ccccc1Cl | > 50 µM | 
O=C1Cn2c(nc3ccccc32)-c2ccc(NC(=O)c3ccc(Cl)cc3)cc2N1 | 1.56 µM (≈ 0.628 µg/mL) | Activity (THP-1 [4]): Non-Toxic; fold change (FC) [3]: 8 - 10
COc1cccc(-n2c(C(C)C)nc3cc(C(=O)O)ccc32)c1O | 0.78 µM (≈ 0.255 µg/mL) | Activity (THP-1 [4]): Non-Toxic
CC(C)c1nc2cc(C(=O)O)ccc2n1-c1ccc(O)cc1 | 50 µM (≈ 14.8 µg/mL) | 
CC(C)c1nc2cc(C(=O)O)ccc2n1Cc1cccc(F)c1 | 12.5 µM (≈ 3.9 µg/mL) | 
COc1ccc(S(=O)(=O)Nc2ccc3c(c2)NC(=O)Cn2c-3nc3ccccc32)cc1 | 1.56 µM (≈ 0.678 µg/mL) | 
CC(C)c1nc2cc(C(=O)O)ccc2n1-c1ccc(N(C)C)cc1 | 50 µM (≈ 16.2 µg/mL) | 
O=C(CCc1ccccc1)Nc1cc2nc(C3CCCCC3)[nH]c2cc1N1CC1 |  | logP [6]: 4.57
NNC(=O)c1ccncc1 [ISONIAZID] | 0.39 µM (≈ 0.0535 µg/mL) | fold change (FC) [3]: 30
